Experimental data collected from several papers.
Protocols differ between the studies behind these lines.
Target: Mitogen-activated protein kinase 15 (MAPK15, Homo sapiens, UniProt Q8TD08)
One construct used (Q8TD08 1-544): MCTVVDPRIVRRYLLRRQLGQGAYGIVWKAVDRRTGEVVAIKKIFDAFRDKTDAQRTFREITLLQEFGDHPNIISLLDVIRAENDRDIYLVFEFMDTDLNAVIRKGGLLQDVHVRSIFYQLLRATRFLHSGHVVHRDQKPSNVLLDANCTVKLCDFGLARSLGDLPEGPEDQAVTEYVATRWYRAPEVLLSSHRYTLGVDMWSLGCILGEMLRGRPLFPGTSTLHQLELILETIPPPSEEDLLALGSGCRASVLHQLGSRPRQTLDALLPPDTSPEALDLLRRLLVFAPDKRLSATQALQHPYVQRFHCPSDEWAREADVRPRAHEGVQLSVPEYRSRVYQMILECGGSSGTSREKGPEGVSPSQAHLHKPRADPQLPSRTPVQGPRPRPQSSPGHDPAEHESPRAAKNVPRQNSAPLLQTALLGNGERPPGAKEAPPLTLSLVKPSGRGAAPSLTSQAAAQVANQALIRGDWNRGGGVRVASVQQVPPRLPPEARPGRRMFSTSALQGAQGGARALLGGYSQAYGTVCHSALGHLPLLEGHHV

Compound	assay	setting	measurement	value
Nc1nc(Nc2ccccc2)sc1C(=O)c1c(F)cccc1F	enzyme activity, inhibitor	10 µM	remaining activity	14%
C[C@@]1(Cc2ccc(C#N)cc2)C(=O)N(c2cc(Cl)cc(Cl)c2)c2ncc(C(=O)NC3(c4nc(C5CCC5)no4)CC3)n21	cell-free assay, competition with immobilised ligand	1 µM	remaining binding	100%
CC(C)(C)c1nc2c(s1)c1nc(N)ncc1c1ccc(NS(=O)(=O)c3c(F)cccc3F)c(F)c12	enzyme activity, inhibitor, radiometric	1 µM	remaining activity	81%
Cc1c[nH]c2nccc(Oc3c(F)cc(Nc4cc(Cl)nc(N)n4)cc3F)c12	cell-free assay, competition with immobilised ligand	0.1 µM	remaining binding	100%
FC(F)c1nc2ccccc2n1-c1nc(N2CCOCC2)nc(N2CCOCC2)n1	enzyme activity, inhibitor	10 µM	remaining activity	92%
Cc1ccc(C(=O)Nc2ccc(CN3CCN(C)CC3)c(C(F)(F)F)c2)cc1C#Cc1cnc2cccnn12	enzyme activity, inhibitor	23.5 nM	remaining activity	77%
O=C(Nc1cnn(-c2csc(C(=O)NC3COC3)c2)c1)Nc1ccccc1Cl	enzyme activity, inhibitor	5 µM	remaining activity	140%
Cn1cnc(Br)c1C1=CN(c2ncnc3[nH]cnc23)CCS1	enzyme activity, inhibitor, radiometric	50 nM	inhibition	17.1%
CO[C@@H](C)c1c(Nc2ccc([C@@H](N(C)C(=O)C3CCS(=O)(=O)CC3)C(F)(F)F)cc2)cnc2cc(Cl)nn12	cell-free assay, competition with immobilised ligand	1 µM	remaining binding	81%
FC(F)(F)Oc1cccc(-c2cnc3ccc(-c4ccncc4)nn23)c1	enzyme activity, inhibitor, radiometric	5 µM	activity vs control	17%
Nc1nc(Nc2ccc(S(N)(=O)=O)cc2)sc1C(=O)c1ccccc1[N+](=O)[O-]	enzyme activity, inhibitor	0.1 µM	inhibition	73 to 75%
O=C(Nc1cccnn1)N1CCC(=Cc2cccc(Oc3ccc(C(F)(F)F)cn3)c2)CC1	cell-free assay, competition with immobilised ligand	1 µM	remaining binding	83%
Nc1ncnc2occ(-c3ccc(NC(=O)Nc4cc(C(F)(F)F)ccc4F)cc3)c12	cell-free assay, inhibitor	20 µM	remaining signal	0.1%
CC(C)(C)C(=O)c1sc(NC2CCCCC2)nc1N	enzyme activity, inhibitor	10 µM	remaining activity	43%
